Results as given in ChEMBL document CHEMBL4043282, “Discovery of the First Potent, Selective, and Orally Bioavailable Signal Peptide Peptidase-Like 2a (SPPL2a) Inhibitor Displaying Pronounced Immunomodulatory Effects In Vivo” (J Med Chem, 2018).
Converted amounts (≈) assume the structure as drawn. The source made the active and inactive calls. The calls are words filed in the database; no cut-off is given here.

How the values were obtained:
[1] = Inhibition of human gamma-secretase expressed in HEK293 cells using Notch1-VP16-Gal4 as substrate after 24 hrs by Bright-Glo luciferase reporter gene assay; assay type: cell-based; settings: HEK293, 24 h
In short: (§1)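 HEK293 cells transiently transfected with human SPPL2a, VP16-TNFα(aa1-76)-NTF substrate and Gal4-luciferase reporter (SPPL2a), or human Notch1-VP16-Gal4 plus Gal4-luciferase reporter relying on endogenous γ-secretase.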

[2] = Octanol-buffer partition coefficient, log P of the compound by LC/MS/MS based shake flask method; assay type: physicochemical
[3] = target: T1, Signal peptide peptidase-like 2A (Mus musculus, UniProt Q9JJF9); experiment: Inhibition of mouse SPPL2a in A20 cells assessed as CD74/p8 accumulation by flow cytometry; assay type: cell-based
T1 sequence (Q9JJF9 whole entry): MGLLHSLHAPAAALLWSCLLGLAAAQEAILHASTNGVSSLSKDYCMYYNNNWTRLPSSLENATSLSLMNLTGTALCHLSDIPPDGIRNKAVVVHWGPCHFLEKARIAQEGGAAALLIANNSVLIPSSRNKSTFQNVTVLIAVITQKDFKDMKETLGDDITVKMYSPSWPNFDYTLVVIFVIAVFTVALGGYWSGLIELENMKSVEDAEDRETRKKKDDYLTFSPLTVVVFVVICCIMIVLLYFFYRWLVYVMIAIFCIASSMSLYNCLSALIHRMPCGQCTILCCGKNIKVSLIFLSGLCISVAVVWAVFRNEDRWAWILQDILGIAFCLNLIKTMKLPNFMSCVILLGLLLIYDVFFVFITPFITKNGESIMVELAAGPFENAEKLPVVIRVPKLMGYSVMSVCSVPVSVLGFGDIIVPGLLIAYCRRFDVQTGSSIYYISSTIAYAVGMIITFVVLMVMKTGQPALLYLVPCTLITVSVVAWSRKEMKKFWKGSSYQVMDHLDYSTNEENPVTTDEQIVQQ

[4] = target: T2, Signal peptide peptidase-like 2A (Homo sapiens, UniProt Q8TCT8); experiment: Inhibition of human SPPL2a expressed in HEK293 cells using GAL4-VP16 fusedTNFalpha (1 to 76)-NTF as substrate after 24 hrs by Bright-Glo luciferase reporter gene assay; assay type: cell-based; in short: as §1
T2 sequence (Q8TCT8 whole entry): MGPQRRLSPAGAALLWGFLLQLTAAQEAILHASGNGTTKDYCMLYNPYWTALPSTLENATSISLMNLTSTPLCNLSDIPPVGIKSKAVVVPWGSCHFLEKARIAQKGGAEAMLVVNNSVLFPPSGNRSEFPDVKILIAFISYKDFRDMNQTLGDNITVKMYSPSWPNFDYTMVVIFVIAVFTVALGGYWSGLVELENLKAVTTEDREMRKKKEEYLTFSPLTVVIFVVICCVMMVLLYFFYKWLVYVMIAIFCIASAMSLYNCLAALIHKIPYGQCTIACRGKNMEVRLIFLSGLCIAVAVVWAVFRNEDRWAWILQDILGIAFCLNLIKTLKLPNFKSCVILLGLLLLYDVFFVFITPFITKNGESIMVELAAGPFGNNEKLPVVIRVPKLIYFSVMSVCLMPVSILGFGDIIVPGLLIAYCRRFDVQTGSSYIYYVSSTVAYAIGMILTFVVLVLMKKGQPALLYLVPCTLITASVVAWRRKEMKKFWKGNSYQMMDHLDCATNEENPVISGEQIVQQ

[5] = Selectivity ratio of IC50 for human gamma-secretase expressed in HEK293 cells to IC50 for human SPPL2a expressed in HEK293 cells
In short: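 HEK293 transiently transfected: SPPL2a arm with human SPPL2a, VP16-TNFα(aa1-76)-NTF and Gal4-luciferase; γ-secretase arm with human Notch1-VP16-Gal4 plus reporter (endogenous γ-secretase). Compound added 3 h after plating, 10 μM–0.3 nM final, triplicate, 24 h at 37 °C; luminescence read. IC50 from concentration vs normalised luminescence; ratio of the two IC50s.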

[6] = Equilibrium solubility of the compound at pH 6.8 after 24 hrs by saturation shake flask based UV-HPLC method; assay type: physicochemical; settings: buffer
Rattus norvegicus [7] = experiment: Dose normalized AUC in Sprague-Dawley rat at 3 mg/kg, po by LC/MS/MS analysis; assay type: ADME, organism-based; settings: in vivo
In short: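 Female Sprague−Dawley rats catheterized (femoral artery/vein); cassette oral dosing 3 mg/kg per compound as aqueous Tween 80/CMC-Na suspension (0.5/0.5/99), 48 h after iv dose; arterial blood sampled over time into EDTA tubes; LC-MS/MS with QC acceptance 70−130%; noncompartmental PK.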

[8] = target: T1, Signal peptide peptidase-like 2A; experiment: Inhibition of SPPL2a in mouse whole blood assessed as increase in CD74/p8 accumulation after 5.5 hrs by Western bot method
In short: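 Mouse whole blood (200 μL) with compound from 20× stock, 0.5% DMSO final, 5.5 h at 37 °C, 5% CO2 with rotation. RBC lysis, washes, lysis in Tris pH 6.8/Triton/deoxycholate buffer; Western blot with rat anti-mouse CD74 (In-1); p8 band intensity normalized to CD74 full-length/β-actin for dose response.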

[9] = Clearance in Sprague-Dawley rat at 1 mg/kg, iv by LC/MS/MS analysis; assay type: ADME, organism-based; settings: in vivo
In short: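 Female Sprague−Dawley rats with femoral artery and vein catheters implanted 96−120 h beforehand; cassette dosing iv 1 mg/kg per compound in NMP/PEG200 (30:70); arterial blood into EDTA tubes at several times, frozen; LC-MS/MS vs standard curve with QCs within 70−130%; noncompartmental analysis.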

[10] = Clearance in Balb/c mouse at 5 mg/kg, iv by LC/MS/MS analysis; assay type: ADME, organism-based; settings: in vivo
[11] = Oral bioavailability in Sprague-Dawley rat at 1 mg/kg by LC/MS/MS analysis; assay type: ADME, organism-based; settings: in vivo
Mus musculus [12] = experiment: In vivo inhibition of SPPL2a in mouse assessed as increase in CD74/p8 accumulation in splenocytes at 100 mg/kg, po administered as single dose measured after 4 hrs by Western blot method; assay type: functional, organism-based
Mus musculus [13] = experiment: In vivo inhibition of mouse gamma-secretase assessed as effect on Hes1 mRNA level in jejunum at 100 mg/kg, po administered as single dose by RT-PCR method; assay type: organism-based
In short: (§2)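 Thymus and jejunum excised into RNALater, 4 °C overnight, washed, frozen at −80 °C; total RNA from 10 mg tissue by MagNA Pure LC; Hes1 measured by TaqMan real-time PCR; significance by two-tailed heteroscedastic Student's t-test.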

Rattus norvegicus [14] = experiment: Dose normalized AUC in Wistar rat at 10 mg/kg, po bid by LC/MS/MS analysis; assay type: ADME, organism-based; settings: in vivo
[15] = Inhibition of human SPP expressed in human U2OS cells using EGFP-labeled EnvSigSeq-SEAP as substrate after 24 hrs by Hoechst staining based high content imaging assay; assay type: cell-based
In short: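 Stable U-2 OS lines expressing human SPPL2a, SPPL2b or SPP constitutively (mouse SPPL2a line analogous, mouse TNFα(aa1-77)-NTF-EGFP-NLS) with doxycycline-inducible EGFP substrate. 3000 cells/well, 3−4 h, then 11-point inhibitor 100 μM to 1 nM, 0.9% DMSO, 5 μg/mL doxycycline, 24 h 37 °C. PFA fixed, Hoechst nuclei; nuclear minus cytoplasmic EGFP intensity; inhibition vs 0.5 μM reference and DMSO; IC50 by nonlinear regression.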

Mus musculus [16] = experiment: In vivo inhibition of mouse gamma-secretase assessed as effect on Hes1 mRNA level in thymus at 100 mg/kg, po administered as single dose by RT-PCR method; assay type: organism-based; in short: as §2
Mus musculus [17] = experiment: In vivo inhibition of SPPL2a in mouse assessed as increase in CD74/p8 accumulation in splenocytes at 10 to 100 mg/kg, po administered as single dose measured after 4 hrs by Western blot method; assay type: functional, organism-based

IC50 [1]	logP [2]	IC50 [4]	SMILES	Ratio IC50 [5]	other results
> 10000 nM	1.6		Cc1ncc(F)cc1NC(=O)C[C@H](C(=O)N[C@@H]1C(=O)N2CCCN2C(=O)c2ccccc21)C1CC1		IC50 [3]: 496 nM
27 nM			Cc1ccc(NC(=O)C[C@@H](C)C(=O)N[C@@H]2C(=O)N3CCCN3Cc3ccccc32)cc1		
17 nM		5 nM	C[C@H](CC(=O)Nc1cc(F)cc(F)c1)C(=O)N[C@@H]1C(=O)N2CCCN2Cc2ccccc21	3	
> 10000 nM		2850 nM	C[C@H](CC(=O)Nc1ccccc1C(F)(F)F)C(=O)N[C@@H]1C(=O)N2CCCN2Cc2ccccc21	>3	
610 nM		70 nM	Cc1cccc(NC(=O)C[C@@H](C)C(=O)N[C@@H]2C(=O)N3CCCN3Cc3ccccc32)c1	9	
> 10000 nM		1020 nM	Cc1ncccc1NC(=O)C[C@@H](C)C(=O)N[C@@H]1C(=O)N2CCCN2Cc2ccccc21		solubility thermodynamic at 24 h [6]: > 1000 µM
> 10000 nM		6 nM	CC(C)C[C@H](NC(=O)OCc1ccccc1)C(=O)N[C@@H](CC(C)C)C(=O)NCC(=O)CNC(=O)[C@H](CC(C)C)NC(=O)[C@H](CC(C)C)NC(=O)OCc1ccccc1	>1666	
8200 nM	1.7	44 nM	Cc1ncc(F)cc1NC(=O)C[C@@H](C)C(=O)N[C@@H]1C(=O)N2CCCN2Cc2ccccc21		AUC/dose (Rattus norvegicus [7]): 157 nM·h; solubility thermodynamic at 24 h [6]: > 1000 µM; IC50 [8]: 50 nM; clearance [9]: 34 mL/min/kg; clearance [10]: 32 mL/min/kg; IC50 [3]: 97 nM; bioavailability [11]: 100%
7800 nM	2.1	76 nM	Cc1ncc(F)cc1NC(=O)C[C@@H](C)C(=O)N[C@@H]1C(=O)N2CCCN2Cc2c(F)cccc21		AUC/dose (Rattus norvegicus [7]): 1522 nM·h; solubility thermodynamic at 24 h [6]: 257 µM (≈ 118 µg/mL); clearance [9]: 15 mL/min/kg; IC50 [3]: 121 nM; bioavailability [11]: 54%
< 0.3 nM		10 nM	C[C@H](NC(=O)[C@@H](O)c1cc(F)cc(F)c1)C(=O)N[C@@H]1C(=O)N(C)c2ccccc2-c2ccccc21	<1	Activity (Mus musculus [12]): Active; Activity (Mus musculus [13]): Toxic; AUC/dose (Rattus norvegicus [14]): 63 nM·h; IC50 [15]: 50 nM; Activity (Mus musculus [16]): Toxic; Activity (Mus musculus [17]): Active
> 10000 nM	0.9		Cc1ncc(F)cc1NC(=O)C[C@@H](C)C(=O)N[C@@H]1C(=O)N2CCCN2C(=O)c2ccccc21		
